{
  "source": "ChEMBL document CHEMBL4725371",
  "about": "“A Novel Redox Modulator Induces a GPX4-Mediated Cell Death That Is Dependent on Iron and Reactive Oxygen Species” (J Med Chem, 2020)",
  "key": {"MIA PaCa-2 [1]": {"tested_on": "MIA PaCa-2", "test": "Inhibition of colony formation in human MIA PaCa-2 cells at 0.5 uM measured after 7 to 9 days in presence of iron chelator deferoxamine by crystal violet staining based assay", "format": "functional, cell-based", "conditions": "time day 7-9", "method_in_brief": "(§1)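 Cells seeded overnight in 96-well plates at 300 cells/well (MIA PaCa-2) or 600 cells/well (BxPC-3), in RPMI 1640 with 10% FBS. Inhibitor added 1 h before compound, then continuous exposure for 7–9 days until control wells were 80–90% confluent. Stained with 0.05% crystal violet for 30 min, imaged after overnight drying and quantified.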"}, "MIA PaCa-2 [2]": {"tested_on": "MIA PaCa-2", "test": "Inhibition of colony formation in human MIA PaCa-2 cells at 0.25 to 1 uM measured after 7 to 9 days in presence of caspase-dependent apoptosis inhibitor Z-VAD by crystal violet staining based assay", "format": "functional, cell-based", "conditions": "dose microM 0.25-1, time day 7-9", "method_in_brief": "as §1"}, "MIA PaCa-2 [3]": {"tested_on": "MIA PaCa-2", "test": "Down regulation of PNPT1 expression in human MIA PaCa-2 cells at 3 times IC50 measured after 4 hrs by proteomics analysis", "format": "functional, cell-based"}, "[4]": {"test": "Drug metabolism in mouse plasma assessed as 6-[4-[(2R)-2-hydroxy-4-methyl-piperazin-1-yl]anilino]quinazoline-5,8-dione formation at 500 uM measured after 0.5 hrs by LC-MS/MS analysis", "format": "ADME, cell-free", "method_in_brief": "(§2)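 Compound (500 μM DMSO stock, 1 μL per 500 μL) was incubated in pooled mouse plasma. Samples were taken at 0.5 h and metabolites identified by LC-MS/MS.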"}, "MIA PaCa-2 [5]": {"tested_on": "MIA PaCa-2", "test": "Inhibition of colony formation in human MIA PaCa-2 cells at 0.4 to 0.8 uM measured after 7 to 9 days in presence of necroptosis inhibitor necrostatin-1 by crystal violet staining based assay", "format": "functional, cell-based", "conditions": "dose microM 0.4-0.8, time day 7-9", "method_in_brief": "as §1"}, "MIA PaCa-2 [6]": {"tested_on": "MIA PaCa-2", "test": "Synergistic inhibition of colony formation in human MIA PaCa-2 cells at 0.25 uM measured after 24 hrs in presence of As2O3 by crystal violet staining based assay", "format": "functional, cell-based", "method_in_brief": "(§3)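 Colony formation in 96-well plates seeded at 300 (MIA PaCa-2) or 600 (PANC-1) cells/well. Napabucasin, As2O3 or olaparib added 1 h before test compound; drugs on cells 24 h. Plates kept until controls were 80–90% confluent (7–9 days), then stained with 0.05% crystal violet and quantified. Synergy scored by HSA and Bliss models.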"}, "MIA PaCa-2 [7]": {"tested_on": "MIA PaCa-2", "test": "Inhibition of colony formation in human MIA PaCa-2 cells at 0.4 to 0.8 uM measured after 7 to 9 days in presence of ferroptosis inhibitor ferrostatin-1 by crystal violet staining based assay", "format": "functional, cell-based", "conditions": "dose microM 0.4-0.8, time day 7-9", "method_in_brief": "as §1"}, "CT26": {"tested_on": "CT26", "test": "Antitumor activity against mouse CT26 cells implanted in Balb/c mouse assessed as tumor shrinkage at 20 mg/kg, ip", "format": "functional, organism-based", "method_in_brief": "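Female Balb/c mice aged 5–6 weeks, implanted subcutaneously in right flank with 1 × 10⁶ CT-26 cells in DPBS. Dosing began 7 days later with randomisation (n = 5/group, mean tumour 97–117 mm³). IV dosing was 3 times weekly and IP dosing was given. Vehicle control given daily IP. Mice were euthanised four hours post-dose after 17 days of dosing.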"}, "[8]": {"biological_target": "T1, Phospholipid hydroperoxide glutathione peroxidase GPX4 (Homo sapiens) (UniProt P36969)", "T1 sequence (whole entry)": "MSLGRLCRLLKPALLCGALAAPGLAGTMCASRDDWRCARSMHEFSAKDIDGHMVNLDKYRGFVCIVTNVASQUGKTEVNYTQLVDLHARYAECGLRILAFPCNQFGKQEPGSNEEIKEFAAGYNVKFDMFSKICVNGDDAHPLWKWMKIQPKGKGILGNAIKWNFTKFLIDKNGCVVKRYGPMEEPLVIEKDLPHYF", "test": "Binding affinity to GPX4 in human PANC-1 cells assessed as protein destabilization by measuring reduction in melting temperature at 100 uM measured after 1 hr by thermal shift assay", "format": "cell-based"}, "[9]": {"test": "Drug metabolism in mouse plasma assessed as 7-hydroxy-6-[4-(4-methylpiperazin-1-yl)anilino]-6,7-dihydroquinazoline-5,8-dione formation at 500 uM measured after 0.5 hrs by LC-MS/MS analysis", "format": "ADME, cell-free", "method_in_brief": "as §2"}, "MIA PaCa-2 [10]": {"tested_on": "MIA PaCa-2", "test": "Down regulation of PNPT1 expression in human MIA PaCa-2 cells at 1.2 uM measured after 24 hrs by proteomics analysis", "format": "functional, cell-based", "method_in_brief": "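MIA PaCa-2 cells were treated with 1.2 μM compound or DMSO for 24 h and lysed in RIPA buffer. 75 μg protein per sample was run in duplicate by TMT10plex-labelled proteomics. Abundance ratio was taken as treatment over control. Changes of at least 1.5-fold at FDR < 0.05 were scored.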"}, "MIA PaCa-2 [11]": {"tested_on": "MIA PaCa-2", "test": "Inhibition of colony formation in human MIA PaCa-2 cells at 0.4 to 0.8 uM measured after 7 to 9 days in presence of iron chelator deferasirox by crystal violet staining based assay", "format": "functional, cell-based", "conditions": "dose microM 0.4-0.8, time day 7-9", "method_in_brief": "as §1"}, "BXPC-3": {"tested_on": "BXPC-3", "test": "Inhibition of colony formation in human BXPC-3 cells at 0.375 uM measured after 7 to 9 days in presence of GPX4 inhibitor RSL3 by crystal violet staining based assay", "format": "functional, cell-based", "conditions": "time day 7-9", "method_in_brief": "as §1"}, "MIA PaCa-2 [12]": {"tested_on": "MIA PaCa-2", "test": "Cytotoxicity against human MIA PaCa-2 cells measured after 72 hrs in presence of N-acetylcysteine by MTT assay", "format": "functional, cell-based", "conditions": "MIA PaCa-2, 72 h"}, "PANC-1 [13]": {"tested_on": "PANC-1", "test": "Synergistic inhibition of colony formation in human PANC-1 cells at 0.25 to 0.5 uM measured after 24 hrs in presence of olaparib by crystal violet staining based assay", "format": "functional, cell-based", "conditions": "dose microM 0.25-0.5, time 24.0 hrs", "method_in_brief": "as §3"}, "PANC-1 [14]": {"tested_on": "PANC-1", "test": "Synergistic inhibition of colony formation in human PANC-1 cells at 0.125 to 0.5 uM measured after 24 hrs in presence of napabucasin by crystal violet staining based assay", "format": "functional, cell-based", "conditions": "dose microM 0.125-0.5, time 24.0 hrs", "method_in_brief": "as §3"}, "MIA PaCa-2 [15]": {"tested_on": "MIA PaCa-2", "test": "Inhibition of colony formation in human MIA PaCa-2 cells at 0.5 uM measured after 7 to 9 days in presence of ferroptosis inhibitor liproxstatin-1 by crystal violet staining based assay", "format": "functional, cell-based", "conditions": "time day 7-9", "method_in_brief": "as §1"}, "PANC-1 [16]": {"tested_on": "PANC-1", "test": "Down regulation of PNPT1 expression in human PANC-1 cells at 3 times IC50 measured after 1 to 24 hrs by proteomics analysis", "format": "functional, cell-based", "conditions": "time hrs 1-24"}, "MIA PaCa-2 [17]": {"tested_on": "MIA PaCa-2", "test": "Synergistic inhibition of colony formation in human MIA PaCa-2 cells at 0.25 to 0.5 uM measured after 24 hrs in presence of napabucasin by crystal violet staining based assay", "format": "functional, cell-based", "conditions": "dose microM 0.25-0.5, time 24.0 hrs", "method_in_brief": "as §3"}, "PANC-1 [18]": {"tested_on": "PANC-1", "test": "Induction of DNA damage in human PANC-1 cells assessed as increase in H2AX phosphorylation at 1.2 to 1.8 uM measured after 4 hrs by Western blot analysis", "format": "functional, cell-based", "conditions": "dose microM 1.2-1.8, time 4.0 hrs", "method_in_brief": "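Cells were treated 4 h at the stated concentrations and lysed in RIPA with protease and phosphatase inhibitors. 25 μg protein was resolved on 10% SDS gels, transferred to PVDF and probed for STAT3, pSTAT3, pH2AX and GAPDH. Detection used fluorescent secondary antibodies, with normalisation to loading control.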"}, "PANC-1 [19]": {"tested_on": "PANC-1", "test": "Induction of reactive oxygen species in human PANC-1 cells at 10 uM measured after 1 hr by CM-H2DCFDA dye based fluorescence assay", "format": "functional, cell-based", "method_in_brief": "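1.8 × 10⁴ cells per well were attached overnight, then loaded with 10 μM CM-H2DCFDA in HBSS for 40 min at 37 °C and washed. Compounds were added in HBSS. Fluorescence was read at Ex 483 / Em 530 nm. TBHP was the positive control. NAC at 3 mM was used where stated.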"}},
  "note": "Active and inactive are the calls of the source. The calls are words filed in the database; no cut-off is given here.",
  "data": [
    {"smiles": "CN1CCN(c2ccc(NC3=CC(=O)c4ncncc4C3=O)cc2)CC1", "values": [
      {"measurement": "inhibition", "setting": "MIA PaCa-2 [1]", "value": "inactive"},
      {"measurement": "inhibition", "setting": "MIA PaCa-2 [2]", "value": "Active"},
      {"measurement": "Activity", "setting": "MIA PaCa-2 [3]", "value": "Active"},
      {"measurement": "Drug metabolism", "setting": "[4]", "value": "Metabolite_Detected"},
      {"measurement": "inhibition", "setting": "MIA PaCa-2 [5]", "value": "Active"},
      {"measurement": "inhibition", "setting": "MIA PaCa-2 [6]", "value": "Active"},
      {"measurement": "inhibition", "setting": "MIA PaCa-2 [7]", "value": "Active"},
      {"measurement": "Activity", "setting": "CT26", "value": "Active"},
      {"measurement": "Activity", "setting": "[8]", "value": "Active"},
      {"measurement": "Drug metabolism", "setting": "[9]", "value": "Metabolite_Detected"},
      {"measurement": "Activity", "setting": "MIA PaCa-2 [10]", "value": "Active"},
      {"measurement": "inhibition", "setting": "MIA PaCa-2 [11]", "value": "inactive"},
      {"measurement": "inhibition", "setting": "BXPC-3", "value": "inactive"},
      {"measurement": "IC50", "setting": "MIA PaCa-2 [12]", "value": 1.11, "unit": "µM"},
      {"measurement": "inhibition", "setting": "PANC-1 [13]", "value": "Active"},
      {"measurement": "inhibition", "setting": "PANC-1 [14]", "value": "Active"},
      {"measurement": "inhibition", "setting": "MIA PaCa-2 [15]", "value": "inactive"},
      {"measurement": "Activity", "setting": "PANC-1 [16]", "value": "inactive"},
      {"measurement": "inhibition", "setting": "MIA PaCa-2 [17]", "value": "Active"},
      {"measurement": "Activity", "setting": "PANC-1 [18]", "value": "Active"},
      {"measurement": "Activity", "setting": "PANC-1 [19]", "value": "Active"}
    ]}
  ]
}
